In general, Ki refers to the equilibrium dissociation constant of an inhibitor or competing ligand from its target.

This note sets out measurements from ChEMBL document CHEMBL1133101, “7-Methyl-6,7,8,9,14,15-hexahydro-5H-benz[d]indolo[2,3-g]azecine: a new heterocyclic system and a new lead compound for dopamine receptor antagonists” (J Med Chem, 2000).

For test [1], the target named is D(1A) dopamine receptor (Rattus norvegicus, UniProt P18901). Nature of the test: Binding affinity against Dopamine receptor D1 of rat striatal receptor using [3H]SCH-23390. Summed up:
(§1)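 Rat striatal receptor preparations were used, with [3H]SCH23390 for D1, [3H]spiperone for D2 and [3H]RP62203 for 5-HT2. Ki ([…]) was derived from competitive displacement of the radioligand, with n = 3–7.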

Test [2] deals with T1, 5-hydroxytryptamine receptor 1A (Homo sapiens) (UniProt P08908).
T1 sequence (whole entry): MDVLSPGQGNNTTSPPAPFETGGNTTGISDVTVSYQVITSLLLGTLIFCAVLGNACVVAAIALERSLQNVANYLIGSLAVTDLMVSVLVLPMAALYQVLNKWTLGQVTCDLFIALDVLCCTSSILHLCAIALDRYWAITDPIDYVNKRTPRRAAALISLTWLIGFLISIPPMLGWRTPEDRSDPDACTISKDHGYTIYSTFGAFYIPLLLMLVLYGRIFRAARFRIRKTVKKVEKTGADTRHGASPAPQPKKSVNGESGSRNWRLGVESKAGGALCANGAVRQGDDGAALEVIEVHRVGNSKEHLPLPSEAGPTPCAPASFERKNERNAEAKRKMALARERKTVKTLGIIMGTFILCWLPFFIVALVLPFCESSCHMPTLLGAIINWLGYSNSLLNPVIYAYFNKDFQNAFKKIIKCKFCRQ
Nature of the test: Percent decrease in 5-hydroxytryptamine 1A receptor binding using 8-OH-DPAT. Also noted: concentration or dose not given beside the values. In short, it runs like this:
(§2)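 Preliminary screen of receptors isolated from rat or pig tissues, run with minor changes to standard procedures. Each compound was tested at a single fixed concentration for each receptor. The read-out was the percent decrease in binding of the named radioligand.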

Test [3] has as its target Sodium-dependent serotonin transporter (Homo sapiens) (UniProt P31645). The experiment in a line: % Decrease of 5-HT carrier-receptor -bound radioactivity using paroxetine as a radioligand. Also noted: concentration or dose not given beside the values. Summed up:
as §2

For test [4], the target named is Sulfonylurea receptors; K-ATP channels (Homo sapiens) (UniProt Q14654+O60706+Q09428+Q15842). Nature of the test: Percent inhibition of glibenclamide binding to K+ channel. Also noted: concentration or dose not given beside the values. In kind it is protein-complex assay. In short, it runs like this:
as §2

In test [5] the target is GABA-A receptor; anion channel (Homo sapiens) (UniProt P14867+P47870+P18507+P28472+P48169+Q99928+Q9UN88+P34903+O00591+O14764+Q8N1C3+P18505+P78334+P47869+P31644+Q16445). Nature of the test: Displacement of muscimol from GABA-A receptor. It counts as protein-complex assay. Summed up: as §2
A short description of test [6]: % Decrease of Phorbol Diester Receptor -bound radioactivity using PDBU as a radioligand. Also on record: scale not given: the % may be the effect or the level left. Summed up: as §2
Test [7] in a line: % Decrease of adenosine carrier-receptor -bound radioactivity using NBTI as a radioligand. Also noted: concentration or dose not given beside the values. Summed up: as §2
Test [8] in a line: Percent decrease in Dopamine receptor D2 binding using spiperone. Also noted: scale not given: the % may be the effect or the level left.
Test [9] addresses Angiotensin II receptor (Homo sapiens) (UniProt P30556+P50052). Nature of the test: Percent decrease of Angiotensin II receptor binding. In kind it is protein assay. Also noted: concentration or dose not given beside the values. Summed up:
as §2

The nature of test [10]: Percent decrease in Bradykinin receptor binding. Also on record: concentration or dose not given beside the values. Summed up:
as §2

The target of test [11] is T2, Muscarinic acetylcholine receptor M1 (Homo sapiens) (UniProt P11229).
T2 sequence (whole entry): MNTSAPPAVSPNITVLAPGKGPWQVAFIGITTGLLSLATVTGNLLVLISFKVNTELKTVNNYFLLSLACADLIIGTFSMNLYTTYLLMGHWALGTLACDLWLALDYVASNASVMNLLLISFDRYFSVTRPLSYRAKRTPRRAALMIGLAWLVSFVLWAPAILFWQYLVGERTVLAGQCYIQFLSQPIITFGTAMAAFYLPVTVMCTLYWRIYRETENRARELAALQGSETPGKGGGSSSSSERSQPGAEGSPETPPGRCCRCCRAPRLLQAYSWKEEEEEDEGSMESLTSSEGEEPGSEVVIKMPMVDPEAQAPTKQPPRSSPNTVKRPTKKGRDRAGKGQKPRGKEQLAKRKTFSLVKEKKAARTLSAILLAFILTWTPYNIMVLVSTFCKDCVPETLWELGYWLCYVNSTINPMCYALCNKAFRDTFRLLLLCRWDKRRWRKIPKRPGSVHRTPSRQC
Nature of the test: Percent decrease of Muscarinic acetylcholine receptor M1 binding using pirenzepine. Also noted: scale not given: the % may be the effect or the level left. Summed up:
as §2

The target of test [12] is D(2) dopamine receptor (Rattus norvegicus, UniProt P61169). Nature of the test: Binding affinity against Dopamine receptor D2 of rat striatal mambranes using [3H]spiperone. Summed up: as §1
For test [13], the target named is Glutamate [NMDA] receptor (Homo sapiens) (UniProt Q05586+Q12879+Q13224+O15399+O60391+Q14957+Q8TCU5). The experiment in a line: Percent decrease of N-methyl-D-aspartate glutamate receptor binding using MK-801. In kind it is protein-complex assay. Also on record: concentration or dose not given beside the values. Summed up:
as §2

The target in test [14] is T3, Glutamate receptor ionotropic AMPA (Homo sapiens) (UniProt P48058+P42263+P42262+P42261). Nature of the test: Percent decrease in Quisqualate receptor binding using AMPA. Also on record: scale not given: the % may be the effect or the level left. It counts as protein-complex assay. In short, it runs like this:
as §2

Test [15] concerns the target D(1A) dopamine receptor (Rattus norvegicus) (UniProt P18901). Nature of the test: Percent decrease in Dopamine receptor D1 binding using SCH-23390. Also on record: scale not given: the % may be the effect or the level left.
Test [16] in a line: Percent decrease of Endothelin receptor binding using [125I]sarafotoxin. Also noted: concentration or dose not given beside the values.
Test [17] deals with Serotonin 2 (5-HT2) receptor (Homo sapiens) (UniProt P41595+P28223+P28335). The experiment in a line: (§3) Percent decrease in 5-hydroxytryptamine 2 receptor binding using ketanserin. It counts as protein assay. Also on record: scale not given: the % may be the effect or the level left. Summed up:
as §2

Test [18] has as its target Serotonin 2 (5-HT2) receptor (Rattus norvegicus, UniProt P30994+P08909+P14842). The experiment in a line: Binding affinity against 5-hydroxytryptamine 2 receptor in rat striatum using [3H]-RP62203. It counts as tissue-based.
Test [19] addresses Neuronal acetylcholine receptor (Rattus norvegicus) (UniProt P04757+P09483+P12389+P12390+P12392+P43144+Q9JLB5+P12391+P43143+P20420+Q05941). Nature of the test: % Decrease of Nicotinic acetylcholine receptor-bound radioactivity using cytisine as a radioligand. In kind it is protein-complex assay. Also noted: scale not given: the % may be the effect or the level left. In short, it runs like this:
as §2

In test [20] the target is T4, Adenosine receptor A1 (Homo sapiens) (UniProt P30542).
T4 sequence (whole entry): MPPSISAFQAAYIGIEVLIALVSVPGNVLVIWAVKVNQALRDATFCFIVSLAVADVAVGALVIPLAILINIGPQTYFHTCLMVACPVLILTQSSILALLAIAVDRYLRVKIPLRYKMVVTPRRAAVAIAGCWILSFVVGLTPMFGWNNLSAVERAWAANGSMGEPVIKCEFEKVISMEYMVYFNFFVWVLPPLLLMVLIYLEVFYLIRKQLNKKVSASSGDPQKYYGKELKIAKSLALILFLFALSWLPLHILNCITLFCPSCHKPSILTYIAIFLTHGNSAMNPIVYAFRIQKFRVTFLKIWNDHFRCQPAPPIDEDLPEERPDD
Nature of the test: Percent decrease in Adenosine A1 receptor binding using CPDPX. Also noted: scale not given: the % may be the effect or the level left.

Test [21] addresses T3, Glutamate receptor ionotropic AMPA (Homo sapiens). The experiment in a line: Percent decrease of Quisqualate receptor binding using AMPA. In kind it is protein-complex assay. Also noted: scale not given: the % may be the effect or the level left. In short, it runs like this: as §2
For test [22], the target named is Adrenergic receptor alpha-1 (Homo sapiens) (UniProt P35348+P25100+P35368). The experiment in a line: Percent decrease in Alpha-1 adrenergic receptor binding using prazosin. It counts as protein assay. Summed up:
as §2

Test [23] deals with T4, Adenosine receptor A1 (Homo sapiens). Nature of the test: Percent decrease in adenosine-A1-receptor binding using CPDPX. Also on record: scale not given: the % may be the effect or the level left. In short, it runs like this:
as §2

The target in test [24] is Serotonin 2 (5-HT2) receptor (Rattus norvegicus) (UniProt P30994+P08909+P14842). The test is described as §3. In kind it is protein assay. Also on record: scale not given: the % may be the effect or the level left. Summed up:
as §2

The target of test [25] is D(2) dopamine receptor (Rattus norvegicus) (UniProt P61169). Nature of the test: Percent decrease in Dopamine receptor D2 binding using spiperone. Also on record: scale not given: the % may be the effect or the level left. In short, it runs like this: as §2

Each structure is given as a SMILES string.

Chain of Sulfonylurea receptors; K-ATP channels (Homo sapiens) (O60706 whole entry, looked up): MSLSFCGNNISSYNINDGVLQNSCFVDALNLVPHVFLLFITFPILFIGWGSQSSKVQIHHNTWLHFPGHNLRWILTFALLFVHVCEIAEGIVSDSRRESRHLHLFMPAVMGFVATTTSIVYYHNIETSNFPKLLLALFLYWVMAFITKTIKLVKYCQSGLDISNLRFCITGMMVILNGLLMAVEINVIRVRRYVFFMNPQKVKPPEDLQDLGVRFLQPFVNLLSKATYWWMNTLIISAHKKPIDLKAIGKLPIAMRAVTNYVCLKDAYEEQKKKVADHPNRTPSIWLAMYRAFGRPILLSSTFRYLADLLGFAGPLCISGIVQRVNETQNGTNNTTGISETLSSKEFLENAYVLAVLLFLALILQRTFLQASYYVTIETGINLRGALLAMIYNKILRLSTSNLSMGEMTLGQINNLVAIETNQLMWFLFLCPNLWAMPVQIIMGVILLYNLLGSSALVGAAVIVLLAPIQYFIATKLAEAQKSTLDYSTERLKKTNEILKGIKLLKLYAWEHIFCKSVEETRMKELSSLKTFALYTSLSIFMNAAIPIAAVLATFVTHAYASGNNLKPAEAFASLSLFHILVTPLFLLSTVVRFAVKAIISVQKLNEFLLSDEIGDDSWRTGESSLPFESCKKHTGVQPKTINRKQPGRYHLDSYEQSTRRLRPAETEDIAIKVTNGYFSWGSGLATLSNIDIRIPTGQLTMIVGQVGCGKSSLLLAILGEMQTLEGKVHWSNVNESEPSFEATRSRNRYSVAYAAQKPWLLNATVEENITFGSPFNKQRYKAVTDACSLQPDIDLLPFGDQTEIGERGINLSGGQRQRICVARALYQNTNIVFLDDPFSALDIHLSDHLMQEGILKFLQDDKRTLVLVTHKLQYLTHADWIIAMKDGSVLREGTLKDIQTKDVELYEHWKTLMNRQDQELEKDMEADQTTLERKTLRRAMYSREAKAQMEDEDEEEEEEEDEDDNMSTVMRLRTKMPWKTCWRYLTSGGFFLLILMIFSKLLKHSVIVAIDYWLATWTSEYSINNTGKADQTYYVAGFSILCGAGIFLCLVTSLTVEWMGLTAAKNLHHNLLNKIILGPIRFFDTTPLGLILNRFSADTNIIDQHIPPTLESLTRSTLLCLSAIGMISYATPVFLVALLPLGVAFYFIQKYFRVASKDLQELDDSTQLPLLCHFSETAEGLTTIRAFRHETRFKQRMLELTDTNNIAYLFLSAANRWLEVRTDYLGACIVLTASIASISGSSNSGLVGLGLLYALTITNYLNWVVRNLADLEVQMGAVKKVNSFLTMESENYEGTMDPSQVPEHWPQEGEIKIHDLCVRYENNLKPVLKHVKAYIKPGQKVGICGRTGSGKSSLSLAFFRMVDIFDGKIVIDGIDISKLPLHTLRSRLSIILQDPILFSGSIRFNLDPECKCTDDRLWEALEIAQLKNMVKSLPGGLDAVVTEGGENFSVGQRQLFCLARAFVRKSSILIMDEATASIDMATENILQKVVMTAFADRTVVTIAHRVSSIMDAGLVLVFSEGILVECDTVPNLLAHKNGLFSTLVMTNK
Chain of Sulfonylurea receptors; K-ATP channels (Homo sapiens) (Q09428 whole entry, looked up): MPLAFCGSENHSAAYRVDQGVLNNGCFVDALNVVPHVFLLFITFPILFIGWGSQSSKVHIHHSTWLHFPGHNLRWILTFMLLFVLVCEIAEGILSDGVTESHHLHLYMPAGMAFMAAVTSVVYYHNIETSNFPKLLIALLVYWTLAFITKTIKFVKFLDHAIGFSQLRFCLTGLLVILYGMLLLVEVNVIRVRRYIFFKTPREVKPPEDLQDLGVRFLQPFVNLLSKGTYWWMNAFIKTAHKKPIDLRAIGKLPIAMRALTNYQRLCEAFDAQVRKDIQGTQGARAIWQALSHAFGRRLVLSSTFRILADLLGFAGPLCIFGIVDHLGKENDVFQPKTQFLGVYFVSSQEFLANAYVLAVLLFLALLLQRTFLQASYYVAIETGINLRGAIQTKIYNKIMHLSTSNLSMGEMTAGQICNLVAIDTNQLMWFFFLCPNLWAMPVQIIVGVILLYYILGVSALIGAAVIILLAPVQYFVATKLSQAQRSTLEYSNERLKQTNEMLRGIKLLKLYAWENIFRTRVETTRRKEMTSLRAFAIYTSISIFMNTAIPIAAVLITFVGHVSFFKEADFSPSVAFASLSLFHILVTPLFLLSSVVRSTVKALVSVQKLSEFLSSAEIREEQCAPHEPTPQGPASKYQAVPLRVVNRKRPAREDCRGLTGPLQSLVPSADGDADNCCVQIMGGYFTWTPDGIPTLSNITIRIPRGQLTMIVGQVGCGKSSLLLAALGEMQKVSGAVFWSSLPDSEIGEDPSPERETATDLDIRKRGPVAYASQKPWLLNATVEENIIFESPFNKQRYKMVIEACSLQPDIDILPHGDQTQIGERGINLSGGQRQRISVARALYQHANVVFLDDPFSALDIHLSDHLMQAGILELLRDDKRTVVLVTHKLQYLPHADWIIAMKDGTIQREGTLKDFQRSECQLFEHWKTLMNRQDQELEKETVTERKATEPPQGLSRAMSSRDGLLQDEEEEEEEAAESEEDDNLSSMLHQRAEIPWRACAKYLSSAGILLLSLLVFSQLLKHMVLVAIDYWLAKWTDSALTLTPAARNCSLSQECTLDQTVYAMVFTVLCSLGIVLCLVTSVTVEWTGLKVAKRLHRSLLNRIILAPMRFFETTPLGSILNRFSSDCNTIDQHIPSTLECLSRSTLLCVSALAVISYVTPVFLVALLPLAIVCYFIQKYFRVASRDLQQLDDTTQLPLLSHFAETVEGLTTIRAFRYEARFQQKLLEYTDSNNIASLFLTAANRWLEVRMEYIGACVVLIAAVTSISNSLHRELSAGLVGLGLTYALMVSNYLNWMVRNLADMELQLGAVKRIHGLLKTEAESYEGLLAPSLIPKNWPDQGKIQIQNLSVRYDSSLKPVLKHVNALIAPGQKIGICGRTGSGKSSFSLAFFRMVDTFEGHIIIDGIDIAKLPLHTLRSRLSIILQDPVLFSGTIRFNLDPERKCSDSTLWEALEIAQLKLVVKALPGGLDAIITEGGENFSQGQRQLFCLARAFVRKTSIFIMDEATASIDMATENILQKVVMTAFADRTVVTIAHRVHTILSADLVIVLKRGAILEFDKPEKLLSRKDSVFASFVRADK
Chain of Sulfonylurea receptors; K-ATP channels (Homo sapiens) (Q14654 whole entry, looked up): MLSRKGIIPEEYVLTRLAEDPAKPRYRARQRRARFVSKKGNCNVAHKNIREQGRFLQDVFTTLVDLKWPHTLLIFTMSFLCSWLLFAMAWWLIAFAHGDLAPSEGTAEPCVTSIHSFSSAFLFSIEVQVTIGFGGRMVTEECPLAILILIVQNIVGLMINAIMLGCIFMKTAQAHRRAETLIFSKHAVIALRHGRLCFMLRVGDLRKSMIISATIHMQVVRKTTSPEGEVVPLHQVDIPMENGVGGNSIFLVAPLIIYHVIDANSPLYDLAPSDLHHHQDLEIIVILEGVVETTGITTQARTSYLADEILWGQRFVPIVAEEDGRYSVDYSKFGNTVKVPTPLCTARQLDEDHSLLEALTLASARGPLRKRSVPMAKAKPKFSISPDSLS
Chain of Sulfonylurea receptors; K-ATP channels (Homo sapiens) (Q15842 whole entry, looked up): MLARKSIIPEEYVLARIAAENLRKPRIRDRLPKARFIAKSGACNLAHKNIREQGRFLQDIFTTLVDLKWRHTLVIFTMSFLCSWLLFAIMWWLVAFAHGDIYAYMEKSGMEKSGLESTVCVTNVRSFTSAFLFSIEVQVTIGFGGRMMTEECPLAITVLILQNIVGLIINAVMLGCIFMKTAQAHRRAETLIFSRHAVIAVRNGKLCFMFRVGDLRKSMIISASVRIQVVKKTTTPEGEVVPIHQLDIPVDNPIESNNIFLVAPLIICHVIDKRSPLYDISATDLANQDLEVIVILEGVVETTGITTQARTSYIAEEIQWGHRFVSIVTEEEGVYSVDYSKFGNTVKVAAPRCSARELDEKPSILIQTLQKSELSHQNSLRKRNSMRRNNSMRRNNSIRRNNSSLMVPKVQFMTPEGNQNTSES
Chain of Sodium-dependent serotonin transporter (Homo sapiens) (P31645 whole entry, looked up): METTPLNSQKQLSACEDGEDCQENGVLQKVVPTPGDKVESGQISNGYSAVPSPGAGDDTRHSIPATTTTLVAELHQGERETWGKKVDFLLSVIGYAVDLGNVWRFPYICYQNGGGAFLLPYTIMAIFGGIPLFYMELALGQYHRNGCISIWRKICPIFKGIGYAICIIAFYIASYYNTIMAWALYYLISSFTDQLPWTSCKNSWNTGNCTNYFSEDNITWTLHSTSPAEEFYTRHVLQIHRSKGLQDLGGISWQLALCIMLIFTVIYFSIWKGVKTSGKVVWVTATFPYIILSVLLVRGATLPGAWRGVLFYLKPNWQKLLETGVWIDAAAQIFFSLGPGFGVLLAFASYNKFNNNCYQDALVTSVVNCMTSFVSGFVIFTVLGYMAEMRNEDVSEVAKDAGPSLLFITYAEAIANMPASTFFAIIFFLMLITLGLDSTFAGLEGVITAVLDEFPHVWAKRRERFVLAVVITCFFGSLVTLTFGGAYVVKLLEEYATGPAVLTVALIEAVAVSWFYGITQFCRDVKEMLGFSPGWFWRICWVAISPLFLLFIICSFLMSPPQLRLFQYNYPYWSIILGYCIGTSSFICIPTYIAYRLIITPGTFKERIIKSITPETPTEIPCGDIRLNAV
Chain of D(1A) dopamine receptor (Rattus norvegicus) (P18901 whole entry, looked up): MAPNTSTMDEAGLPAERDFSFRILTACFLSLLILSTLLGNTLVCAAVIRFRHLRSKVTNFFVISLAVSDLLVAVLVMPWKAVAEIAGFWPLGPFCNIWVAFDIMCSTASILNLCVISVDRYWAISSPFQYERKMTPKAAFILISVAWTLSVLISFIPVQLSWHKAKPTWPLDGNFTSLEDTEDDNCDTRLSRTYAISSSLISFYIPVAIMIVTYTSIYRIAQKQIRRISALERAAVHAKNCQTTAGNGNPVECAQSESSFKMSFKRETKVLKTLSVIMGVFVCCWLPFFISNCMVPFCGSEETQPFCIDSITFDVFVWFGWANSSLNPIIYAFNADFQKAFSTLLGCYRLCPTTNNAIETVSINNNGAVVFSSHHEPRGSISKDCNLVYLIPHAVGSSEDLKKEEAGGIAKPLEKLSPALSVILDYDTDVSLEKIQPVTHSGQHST
Chain of D(1A) dopamine receptor (P18901 whole entry): as the sequence (P18901 whole entry, looked up) above

Regarding `CN1CCc2c([nH]c3ccccc23)Cc2[nH]c3ccccc3c2CC1`, the figures for the Ki in [1], in test [12] and in test [18] were 9.6 nM, 79 nM and 180 nM, respectively. In addition, the Activity in test [2] was -25%; in test [3], -13%; in [4], 0%; in [5], -4%; in test [6] it was -5%; in [7], -11%. For the same compound, the Activity in test [8] was -95%; in test [9], 9%; in test [10], -21%; in test [11], -14%; in test [13], -56%; in test [14], 0%. The Activity in [15] was -95%; in test [16] it was 0%; in test [17], -80%; in [19], -7%; in test [20], -6%.

For `COc1cc2c(cc1OC)Cc1[nH]c3ccccc3c1CCN(C)CC2`, the Ki in test [1] amounted to 91 nM; in [12], 730 nM; in test [18], 960 nM. Further, the Activity was -22% in [2]; -2% in [3]; 1% in test [4]; -23% in test [5]; -1% in [6]; -9% in [7]. Further, the Activity in test [8] was -77%; in [9] it was 9%; in [10] it was -19%; in [11] it was -22%; in [13], -44%; in [14] it was -8%. Moreover, the Activity was -82% in [15]; 1% in test [16]; -67% in test [17]; -10% in test [19]; 3% in test [20].

Regarding `C[N+]12CCc3c([nH]c4ccccc34)C1c1[nH]c3ccccc3c1CC2` (configuration not stated), the Activity in test [21] is 11%; in test [2], -3%; in test [3], -33%; in test [4], 6%; in [5] it was -4%; in test [6] it was -17%. Also, the Activity in test [7] was 7%; in test [9], -3%; in test [23], 11%; in test [10], -4%; in [11], -15%; in test [13], -20%. Further, the Activity was 0% in test [16], -32% in test [24], 3% in test [19] and -22% in [25]. In addition, in test [22], the Decrease was -64%.
